Results from ChEMBL document CHEMBL5149984, “Discovery of HN37 as a Potent and Chemically Stable Antiepileptic Drug Candidate” (J Med Chem, 2021).
pIC50: −log10 of the molar value.

What was measured:
CHO = experiment: Agonist activity at rat KCNQ3 A278T mutant expressed in CHO cells assessed as amplitude change of outward current at 10 uM by patch clamp method; type: cell-based; conditions: filed as agonist
In short: (§1)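 Whole-cell patch clamp at room temperature on CHO cells (DMEM/F12, 10% FBS) transiently co-transfected with EGFP and hKCNQ1, rKCNQ2, rKCNQ3 A278T, hKCNQ4 or hKCNQ5; KCNQ2/3 at 1:1 cDNA ratio. Pipette solution 145 mM KCl, 5 mM MgATP, pH 7.3; bath 140 mM NaCl, 5 mM KCl, pH 7.4, under perfusion. V1/2 from Boltzmann fits; I/I0 is current amplitude with versus without compound; n = 4−6.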

[1] = molecular target: Potassium voltage-gated channel subfamily KQT member 2/member 3 (Rattus norvegicus) (UniProt O88943+O88944); experiment: Agonist activity at rat KCNQ2/3 channel expressed in CHO cells assessed as amplitude change of outward current at 10 uM by patch clamp method; type: cell-based; conditions: filed as agonist; in short: as §1
Mus musculus [2] = experiment: Anticonvulsant activity in pentylenetetrazol induced Kunming mouse model of seizure at 30 mg/kg, po after 1 hr; type: functional
In short: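 sc-PTZ test in male KM mice. Compound suspended in 0.5% CMC-Na and given orally 1 h before PTZ (freshly dissolved in normal saline, 100 mg/kg). Protection against clonic seizures scored; ED50 by nonlinear regression.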

Mus musculus [3] = experiment: Anticonvulsant activity in MES induced Kunming mouse model of seizure at 100 mg/kg, po; type: functional
In short: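 MES test in male KM mice. Compounds freshly suspended in 0.5% CMC-Na and given by gavage at 20 mL/kg; 160 V stimulus through ear clips. Protection scored as absence of hindlimb tonic extension; time course at 0.25, 0.5, 1 and 2 h, otherwise tested at 1 h. ED50 from dose−response by nonlinear regression; Fisher's exact test versus vehicle.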

[4] = Neurotoxicity in Kunming mouse assessed as motor impairment rate at 300 mg/kg, po after 1 hr by rotarod test; type: toxicity, organism-based; conditions: in vivo
In short: (§2)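 Male KM mice dosed intragastrically with compound freshly suspended in 0.5% CMC-Na. Rotarod performance scored 1 h after dosing as the fraction of animals showing motor impairment. Fisher's exact test versus vehicle; TD50 from nonlinear dose−response fit.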

[5] = Cmax in Kunming mouse plasma at 5 mg/kg, po measured upto 24 hrs by LC-MS/MS method; type: ADME, organism-based; design: dose 5 mg/kg, time < 24 hrs, route po
In short: (§3)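 KM male mice (18−24 g), fasted 12 h before and 2 h after dosing. HN37 given orally at 5 mg/kg in 5% DMSO/5% Tween 80/90% saline, or iv at 2 mg/kg after dilution in saline with 1% Tween 80; n = 3 per time point. Blood sampled 0.25–24 h (from 0.083 h after iv); whole brain taken after oral dosing. Plasma and brain extracted with acetonitrile, quantified by LC−MS/MS; AUC0−t by trapezoidal method.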

[6] = AUC(0 to t) in Kunming mouse plasma at 5 mg/kg, po measured upto 24 hrs by LC-MS/MS method; type: ADME, organism-based; design: dose 5 mg/kg, time < 24 hrs, route po; in short: as §3
[7] = Tmax in Sprague-Dawley rat at 2 mg/kg, po measured upto 24 hrs by LC-MS/MS method; type: ADME, organism-based; conditions: in vivo
In short: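 Male SD rats (180–220 g) dosed orally at 2, 6 and 20 mg/kg, handled like the mice: fasting, 5% DMSO/5% Tween 80/saline vehicle, acetonitrile extraction, LC-MS/MS of plasma. In a separate set at 6 mg/kg p.o., blood and brain were sampled together.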

[8] = Cmax in Sprague-Dawley rat at 2 mg/kg, po measured upto 24 hrs by LC-MS/MS method; type: ADME, organism-based; design: time < 24 hrs, dose 2 mg/kg, route po; conditions: in vivo
In short: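 Male SD rats (180−220 g) dosed orally at 2, 6 or 20 mg/kg in escalating fashion, handled as in the mouse study: 12 h fast, acetonitrile extraction of plasma, LC−MS/MS quantification. AUC0−t by trapezoidal method to the last measurable concentration.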

[9] = Metabolic stability in monkey liver microsomes assessed as half life; type: ADME, Macaca mulatta, Microsome; conditions: rhesus monkey
CYP1A2 = CYP1A2 (Homo sapiens, UniProt P05177); experiment: Inhibition of human liver microsome CYP1A2 at 0.10 to 50 uM preincubated with NADPH for 0.5 hrs followed by substrate addition by LC-MS/MS method relative to control; type: ADME; conditions: liver microsomes, dose 0.1-50 µM
Chain of CYP1A2 (P05177 whole entry): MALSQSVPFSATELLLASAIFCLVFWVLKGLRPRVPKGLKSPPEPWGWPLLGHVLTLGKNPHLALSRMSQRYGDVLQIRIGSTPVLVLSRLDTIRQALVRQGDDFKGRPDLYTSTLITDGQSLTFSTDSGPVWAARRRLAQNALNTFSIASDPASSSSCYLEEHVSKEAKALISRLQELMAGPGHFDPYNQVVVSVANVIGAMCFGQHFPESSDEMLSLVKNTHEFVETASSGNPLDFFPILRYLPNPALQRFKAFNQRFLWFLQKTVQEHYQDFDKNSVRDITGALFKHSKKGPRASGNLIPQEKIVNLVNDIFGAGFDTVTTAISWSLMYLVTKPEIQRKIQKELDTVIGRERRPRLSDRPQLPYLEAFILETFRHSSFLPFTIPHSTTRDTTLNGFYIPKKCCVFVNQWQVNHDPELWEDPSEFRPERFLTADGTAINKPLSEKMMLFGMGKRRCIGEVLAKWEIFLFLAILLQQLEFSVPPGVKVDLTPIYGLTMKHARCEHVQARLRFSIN

Cytochrome P450 2C9 = Cytochrome P450 2C9 (Homo sapiens, UniProt P11712); experiment: Time dependent inhibition of human liver microsome CYP2C9 preincubated for 0.5 hrs in presence or absence of NADPH followed by substrate addition by LC-MS/MS method; type: ADME, microsomes
Chain of Cytochrome P450 2C9 (P11712 whole entry): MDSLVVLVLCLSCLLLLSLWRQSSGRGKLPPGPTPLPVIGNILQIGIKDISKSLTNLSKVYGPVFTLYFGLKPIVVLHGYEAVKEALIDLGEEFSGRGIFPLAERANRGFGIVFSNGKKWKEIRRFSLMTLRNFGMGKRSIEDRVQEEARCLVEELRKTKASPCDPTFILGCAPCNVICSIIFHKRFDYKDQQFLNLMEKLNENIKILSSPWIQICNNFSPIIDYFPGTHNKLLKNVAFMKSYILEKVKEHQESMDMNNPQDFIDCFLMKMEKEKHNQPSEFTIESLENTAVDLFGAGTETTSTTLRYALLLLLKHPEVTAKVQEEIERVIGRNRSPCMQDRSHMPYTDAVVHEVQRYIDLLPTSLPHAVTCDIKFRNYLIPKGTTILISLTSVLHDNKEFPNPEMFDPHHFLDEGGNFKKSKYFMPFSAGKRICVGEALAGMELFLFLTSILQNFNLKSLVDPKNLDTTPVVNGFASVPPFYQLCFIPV
In short: (§4)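 Human liver microsomes preincubated 0.5 h with 0.10–50 μM test compound, with or without NADPH, then CYP-specific probe substrate added and incubation continued. Metabolite measured by LC-MS/MS; % activity remaining relative to no-compound control; IC50 fitted by Probit model. For CYP3A4, midazolam 1′-hydroxylation and testosterone 6β-hydroxylation were read separately.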

Cytochrome P450 3A4 = Cytochrome P450 3A4 (Homo sapiens, UniProt P08684); experiment: Time dependent inhibition of human liver microsome CYP3A4 preincubated for 0.5 hrs in presence or absence of NADPH followed by midazolam addition by LC-MS/MS method; type: ADME, microsomes; in short: as §4
Chain of Cytochrome P450 3A4 (P08684 whole entry): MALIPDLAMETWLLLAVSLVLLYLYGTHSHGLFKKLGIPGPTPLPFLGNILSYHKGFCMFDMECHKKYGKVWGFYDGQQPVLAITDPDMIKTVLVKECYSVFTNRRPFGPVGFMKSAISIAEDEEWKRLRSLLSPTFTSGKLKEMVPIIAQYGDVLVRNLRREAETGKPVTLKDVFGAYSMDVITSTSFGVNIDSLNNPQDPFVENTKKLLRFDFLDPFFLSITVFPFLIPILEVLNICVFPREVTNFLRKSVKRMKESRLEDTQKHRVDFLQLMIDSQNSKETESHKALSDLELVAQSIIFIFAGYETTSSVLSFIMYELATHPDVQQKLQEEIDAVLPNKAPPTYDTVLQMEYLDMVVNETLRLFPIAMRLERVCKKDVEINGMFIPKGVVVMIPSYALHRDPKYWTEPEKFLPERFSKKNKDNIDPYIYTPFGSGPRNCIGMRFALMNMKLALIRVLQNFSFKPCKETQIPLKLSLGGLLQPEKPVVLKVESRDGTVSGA

CYP2C9 = CYP2C9 (Homo sapiens, UniProt P11712); experiment: Ratio of IC50 for human liver microsome CYP2C9 in absence of NADPH to IC50 for human liver microsome CYP2C9 in presence of NADPH; conditions: liver microsomes, read-out: Ratio IC50
Chain of CYP2C9 (P11712 whole entry): as the sequence (P11712 whole entry) above

CYP3A4 = CYP3A4 (Homo sapiens, UniProt P08684); experiment: Ratio of IC50 for human liver microsome CYP3A4 using testosterone as substrate in absence of NADPH to IC50 for human liver microsome CYP3A4 using testosterone as substrate in presence of NADPH; conditions: liver microsomes, probe testosterone, read-out: Ratio IC50
Chain of CYP3A4 (P08684 whole entry): as the sequence (P08684 whole entry) above
In short: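 Human liver microsomes preincubated 0.5 h with 0.10−50 μM compound, with or without NADPH, then CYP-specific probe substrates added (CYP3A4 with midazolam 1′-hydroxylation and with testosterone 6β-hydroxylation). Metabolites quantified by LC−MS/MS; % activity remaining computed against no-compound control. IC50 fitted by Probit model; ratio = IC50(−NADPH)/IC50(+NADPH).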

Cytochrome P450 1A2 = Cytochrome P450 1A2 (Homo sapiens, UniProt P05177); experiment: Time dependent inhibition of human liver microsome CYP1A2 preincubated for 0.5 hrs in absence of NADPH followed by substrate addition by LC-MS/MS method; type: ADME, microsomes; in short: as §4
Chain of Cytochrome P450 1A2 (P05177 whole entry): as the sequence (P05177 whole entry) above

Cytochrome P450 2B6 = Cytochrome P450 2B6 (Homo sapiens, UniProt P20813); experiment: Time dependent inhibition of human liver microsome CYP2B6 preincubated for 0.5 hrs in absence of NADPH followed by substrate addition by LC-MS/MS method; type: ADME, microsomes; in short: as §4
Chain of Cytochrome P450 2B6 (P20813 whole entry): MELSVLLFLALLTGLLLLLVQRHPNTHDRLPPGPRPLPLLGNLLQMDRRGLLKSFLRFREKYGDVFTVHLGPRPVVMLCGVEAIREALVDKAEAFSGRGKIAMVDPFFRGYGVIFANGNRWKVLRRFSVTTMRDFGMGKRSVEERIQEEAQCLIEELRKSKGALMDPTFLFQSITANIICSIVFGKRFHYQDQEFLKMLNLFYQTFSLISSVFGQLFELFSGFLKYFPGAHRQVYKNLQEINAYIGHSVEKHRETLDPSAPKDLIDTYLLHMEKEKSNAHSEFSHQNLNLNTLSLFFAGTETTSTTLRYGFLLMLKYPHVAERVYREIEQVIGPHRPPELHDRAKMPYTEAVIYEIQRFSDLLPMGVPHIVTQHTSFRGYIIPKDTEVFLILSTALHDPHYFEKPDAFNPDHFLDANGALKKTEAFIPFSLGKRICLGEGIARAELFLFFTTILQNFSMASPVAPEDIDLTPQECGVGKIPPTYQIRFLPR

Cytochrome P450 2C8 = Cytochrome P450 2C8 (Homo sapiens, UniProt P10632); experiment: Time dependent inhibition of human liver microsome CYP2C8 preincubated for 0.5 hrs in absence of NADPH followed by substrate addition by LC-MS/MS method; type: ADME, microsomes; in short: as §4
Chain of Cytochrome P450 2C8 (P10632 whole entry): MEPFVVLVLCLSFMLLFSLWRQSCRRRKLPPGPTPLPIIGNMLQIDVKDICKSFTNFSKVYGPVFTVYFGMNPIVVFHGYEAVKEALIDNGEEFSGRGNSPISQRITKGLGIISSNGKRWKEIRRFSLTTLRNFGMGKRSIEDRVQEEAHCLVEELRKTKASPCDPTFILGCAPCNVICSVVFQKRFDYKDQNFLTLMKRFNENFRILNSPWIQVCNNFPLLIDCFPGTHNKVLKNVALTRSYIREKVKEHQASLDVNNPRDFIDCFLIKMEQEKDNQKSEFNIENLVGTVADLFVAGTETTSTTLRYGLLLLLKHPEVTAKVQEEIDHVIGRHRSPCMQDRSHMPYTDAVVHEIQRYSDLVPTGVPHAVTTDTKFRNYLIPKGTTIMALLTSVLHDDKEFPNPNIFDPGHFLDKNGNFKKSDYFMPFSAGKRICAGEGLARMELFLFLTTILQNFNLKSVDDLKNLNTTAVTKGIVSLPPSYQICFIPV

[10] = molecular target: Potassium voltage-gated channel subfamily KQT member 5 (Homo sapiens) (UniProt Q9NR82); experiment: Agonist activity at human KCNQ5 channel expressed in CHO cells assessed as amplitude change of outward current at 0.1 uM by patch clamp method; type: cell-based; conditions: filed as agonist; in short: as §1
Chain of Potassium voltage-gated channel subfamily KQT member 5 (Homo sapiens) (Q9NR82 whole entry): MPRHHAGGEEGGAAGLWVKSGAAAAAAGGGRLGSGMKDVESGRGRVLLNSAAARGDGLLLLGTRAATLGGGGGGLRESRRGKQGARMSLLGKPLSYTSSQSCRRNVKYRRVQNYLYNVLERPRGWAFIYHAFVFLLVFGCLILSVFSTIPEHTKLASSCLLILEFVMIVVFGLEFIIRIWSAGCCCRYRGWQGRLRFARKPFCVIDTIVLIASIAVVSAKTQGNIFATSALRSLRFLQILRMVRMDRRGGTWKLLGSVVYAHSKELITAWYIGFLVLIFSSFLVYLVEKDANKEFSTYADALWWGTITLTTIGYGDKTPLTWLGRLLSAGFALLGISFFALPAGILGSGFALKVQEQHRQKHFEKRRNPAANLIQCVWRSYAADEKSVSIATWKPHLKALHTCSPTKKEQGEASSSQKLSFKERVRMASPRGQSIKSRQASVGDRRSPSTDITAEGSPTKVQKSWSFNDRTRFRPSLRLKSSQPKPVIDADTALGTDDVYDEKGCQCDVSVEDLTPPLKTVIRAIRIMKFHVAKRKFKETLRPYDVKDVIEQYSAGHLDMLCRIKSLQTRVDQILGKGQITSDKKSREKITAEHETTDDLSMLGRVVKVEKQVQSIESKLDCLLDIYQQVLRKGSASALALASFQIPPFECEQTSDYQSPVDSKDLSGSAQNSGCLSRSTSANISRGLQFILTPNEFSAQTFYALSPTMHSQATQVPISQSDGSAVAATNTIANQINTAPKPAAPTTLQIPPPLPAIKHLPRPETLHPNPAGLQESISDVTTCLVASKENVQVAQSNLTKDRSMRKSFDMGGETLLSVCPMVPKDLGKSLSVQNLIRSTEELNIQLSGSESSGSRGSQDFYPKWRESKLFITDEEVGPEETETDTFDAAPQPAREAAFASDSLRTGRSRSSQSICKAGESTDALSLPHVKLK

[11] = Neurotoxicity in Kunming mouse assessed as motor impairment rate at 200 mg/kg, po after 1 hr by rotarod test; type: toxicity, organism-based; conditions: in vivo; in short: as §2

SMILES	Activity (CHO)	Activity [1]	Activity (Mus musculus [2]) [%]	Activity (Mus musculus [3]) [%]	Activity [4] [%]	Cmax [5] [ng/mL]	AUC(0-t) at 24 h [6] [ng·h/mL]	Tmax [7] [min]	Cmax [8] [ng/mL]	half-life [9] [min]	inhibition at 0.5 h, up to 50 µM (CYP1A2) [%]	pIC50 (Cytochrome P450 2C9)	pIC50 (Cytochrome P450 3A4)	IC50 shift (CYP2C9)	IC50 shift (CYP3A4)	pIC50 (Cytochrome P450 1A2)	pIC50 (Cytochrome P450 2B6)	pIC50 (Cytochrome P450 2C8)	Activity [10]	Activity [11] [%]
CCOC(=O)Nc1ccc(NCc2ccc(F)cc2)cc1N [EZOGABINE]	2.46	1.97	50	87.5	100															
C#CCN(Cc1ccc(F)cc1)c1cc(C)c(NC(=O)OC)c(C)c1						134	321	30	88.2	18.1	< 25	< 4.30	< 4.30	< 1.5	< 1.5	3.85	3.85	3.65	3.14	100
